Experimental data reported in ChEMBL document CHEMBL4017497, “Structure-Affinity Relationships and Structure-Kinetics Relationships of Pyrido[2,1-f]purine-2,4-dione Derivatives as Human Adenosine A3 Receptor Antagonists” (J Med Chem, 2017).

Legend:
[1] = target: T1, Adenosine receptor A3 (Homo sapiens) (UniProt P0DMS8); assay: (§1) Displacement of [3H]PSB-11 from human adenosine A3 receptor expressed on CHO cell membranes after 2 hrs by scintillation spectrometry
T1 sequence (whole entry): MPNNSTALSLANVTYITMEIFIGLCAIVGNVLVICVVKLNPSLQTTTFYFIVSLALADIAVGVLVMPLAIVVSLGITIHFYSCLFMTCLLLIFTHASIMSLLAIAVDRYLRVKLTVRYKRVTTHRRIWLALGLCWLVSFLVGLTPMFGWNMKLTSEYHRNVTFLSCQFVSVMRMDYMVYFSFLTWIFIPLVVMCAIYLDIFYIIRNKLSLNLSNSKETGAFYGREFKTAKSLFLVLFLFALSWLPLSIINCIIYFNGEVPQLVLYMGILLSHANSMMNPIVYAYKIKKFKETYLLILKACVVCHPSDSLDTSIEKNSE

Adenosine receptor A3 [2] = target: T2, Adenosine receptor A3 (Homo sapiens, UniProt P0DMS8); assay: as §1
T2 sequence (P0DMS8 whole entry): T1 sequence (whole entry)

[3] = target: T1, Adenosine receptor A3 (Homo sapiens); assay: Displacement of [3H]PSB-11 from human adenosine A3 receptor expressed on CHO cell membranes assessed as kinetic rate index at IC50 measured after 240 mins by scintillation spectrometry
Outline: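 Dual-point competition association at 10 °C. […] Specific binding read at 20 min (t1) and 240 min (t2); KRI derived from these two time points. n = 2 or 3.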

[4] = target: T1, Adenosine receptor A3 (Homo sapiens); assay: Displacement of [3H]PSB-11 from human adenosine A3 receptor expressed on CHO cell membranes assessed as dissociation rate constant after 120 mins by scintillation spectrometry
[5] = target: T1, Adenosine receptor A3 (Homo sapiens); assay: Displacement of [3H]PSB-11 from human adenosine A3 receptor expressed on CHO cell membranes assessed as association rate constant after 120 mins by scintillation spectrometry
Adenosine receptor A3 [6] = target: T2, Adenosine receptor A3; assay: Antagonist activity at human adenosine A3 receptor expressed in CHO cell membranes assessed as inhibition of 2-Cl-IB-MECA-induced [35S]GTPgammaS binding preincubated with or without for 60 mins followed by addition of 2-Cl-IB-MECA and [35S]GTPgammaS measured after 30 mins; format: functional; conditions: read-out: pA2 (converted)
Adenosine receptor A3 [7] = target: T2, Adenosine receptor A3; assay: Antagonist activity at human adenosine A3 receptor expressed in CHO cell membranes assessed as inhibition of 2-Cl-IB-MECA-induced [35S]GTPgammaS binding measured after 30 mins; format: functional; conditions: read-out: pA2 (converted)
Outline: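 CHOhA3 membranes (15 μg) in 50 mM Tris-HCl, 5 mM MgCl2, 1 mM EDTA, 0.05% BSA, 1 mM DTT, pH 7.4, with 1 μM GDP and 5 μg saponin. […] 2-Cl-IB-MECA 0.1 nM–10 μM with ~0.3 nM [35S]GTPγS, 30 min at 25 °C. Filtration. Schild analysis from EC50 shifts gives pA2 and slope.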

SMILES | inhibition [1] | Ki (Adenosine receptor A3 [2]) [nM] | Activity index [3] | K [4] | K [5] | Kb (Adenosine receptor A3 [6]) [nM] | Kb (Adenosine receptor A3 [7]) [nM]
COc1ccn2c(c1)nc1c2c(=O)n(CC2CC2)c(=O)n1Cc1ccc(Br)cc1 | Dose-dependent effect | 1.2 | 1.19 | – | – | – | –
COc1ccn2c(c1)nc1c2c(=O)n(CC2CC2)c(=O)n1Cc1ccc(Cl)c(Cl)c1 | Dose-dependent effect | 5.3 | 3.12 | 5.3 ×10⁻⁵ /s | 1 ×10⁵ /M/s | – | –
COc1ccn2c(c1)nc1c2c(=O)n(CCCO)c(=O)n1Cc1ccccc1 | Dose-dependent effect | 81 | 1.04 | – | – | – | –
COc1ccn2c(c1)nc1c2c(=O)n(C)c(=O)n1Cc1ccccc1 | Dose-dependent effect | 20.8 | 0.54 | – | – | – | –
COc1ccn2c(c1)nc1c2c(=O)n(CC2CC2)c(=O)n1Cc1ccc(Cl)cc1 | Dose-dependent effect | 1.2 | 1.11 | 8.2 ×10⁻⁴ /s | 3 ×10⁶ /M/s | – | –
CCCCn1c(=O)c2c(nc3cc(OC)ccn32)n(Cc2ccccc2)c1=O | Dose-dependent effect | 1.5 | 1.29 | – | – | – | –
C=CCCn1c(=O)c2c(nc3cc(OC)ccn32)n(Cc2ccccc2)c1=O | Dose-dependent effect | 1.4 | 1.23 | – | – | – | –
COCCn1c(=O)c2c(nc3cc(OC)ccn32)n(Cc2ccccc2)c1=O | Dose-dependent effect | 23 | 0.7 | 6.3 ×10⁻⁴ /s | 4.3 ×10⁵ /M/s | – | –
COc1ccn2c(c1)nc1c2c(=O)n(CC2CC2)c(=O)n1Cc1ccc(C)cc1 | Dose-dependent effect | – | – | – | – | – | –
COc1ccn2c(c1)nc1c2c(=O)n(CC2CC2)c(=O)n1Cc1ccccc1 | Dose-dependent effect | 1 | 2.68 | 6 ×10⁻⁵ /s | 2.8 ×10⁶ /M/s | – | –
COc1ccn2c(c1)nc1c2c(=O)[nH]c(=O)n1Cc1ccccc1 | Dose-dependent effect | 108 | 0.38 | 1.4 ×10⁻² /s | 5.3 ×10⁵ /M/s | 158 | 63.1
CCCCCCn1c(=O)c2c(nc3cc(OC)ccn32)n(Cc2ccccc2)c1=O | Dose-dependent effect | 2.8 | 2.18 | 8.2 ×10⁻⁵ /s | 2.3 ×10⁵ /M/s | – | –
C=CCn1c(=O)c2c(nc3cc(OC)ccn32)n(Cc2ccccc2)c1=O | Dose-dependent effect | 5.9 | 0.72 | – | – | – | –
CCc1ccc(Cn2c(=O)n(CC3CC3)c(=O)c3c2nc2cc(OC)ccn23)cc1 | Dose-dependent effect | 0.71 | 0.81 | – | – | – | –
COc1ccn2c(c1)nc1c2c(=O)n(CCC(C)(C)C)c(=O)n1Cc1ccccc1 | Dose-dependent effect | 8 | 0.95 | – | – | – | –
CCCCCn1c(=O)c2c(nc3cc(OC)ccn32)n(Cc2ccccc2)c1=O | Dose-dependent effect | 3.5 | 1.11 | 6 ×10⁻⁴ /s | 1.1 ×10⁶ /M/s | – | –
CCn1c(=O)c2c(nc3cc(OC)ccn32)n(Cc2ccccc2)c1=O | Dose-dependent effect | 10.7 | 0.8 | – | – | – | –
COc1ccn2c(c1)nc1c2c(=O)n(CC(C)C)c(=O)n1Cc1ccccc1 | Dose-dependent effect | 1.2 | 1.64 | 2 ×10⁻⁴ /s | 7.8 ×10⁵ /M/s | – | –
COc1ccn2c(c1)nc1c2c(=O)n(C[Si](C)(C)C)c(=O)n1Cc1ccccc1 | Dose-dependent effect | 2.7 | 1.36 | – | – | – | –
COc1ccn2c(c1)nc1c2c(=O)n(CC(C)(C)C)c(=O)n1Cc1ccccc1 | Dose-dependent effect | 3.5 | 1.73 | 1.1 ×10⁻⁴ /s | 5.5 ×10⁵ /M/s | – | –
COc1ccn2c(c1)nc1c2c(=O)n(CCC(C)C)c(=O)n1Cc1ccccc1 | Dose-dependent effect | 3.5 | 1.39 | – | – | – | –
C#CCn1c(=O)c2c(nc3cc(OC)ccn32)n(Cc2ccccc2)c1=O | Dose-dependent effect | 4.3 | 1.2 | – | – | – | –
COc1ccn2c(c1)nc1c2c(=O)n(CC2CC2)c(=O)n1Cc1cccc(Cl)c1 | Dose-dependent effect | 4.9 | 0.89 | 4.7 ×10⁻⁴ /s | 8.2 ×10⁵ /M/s | – | –
CCCCCCCn1c(=O)c2c(nc3cc(OC)ccn32)n(Cc2ccccc2)c1=O | Dose-dependent effect | 6.8 | 4.06 | 6.2 ×10⁻⁵ /s | 4.2 ×10⁵ /M/s | – | –
COc1ccn2c(c1)nc1c2c(=O)n(CC2CC2)c(=O)n1CCc1ccccc1 | Dose-dependent effect | 7.7 | 1.09 | – | – | – | –
COc1ccn2c(c1)nc1c2c(=O)n(CC2CC2)c(=O)n1Cc1cccc(C)c1 | Dose-dependent effect | 1.5 | 1.18 | – | – | – | –
COc1cccc(Cn2c(=O)n(CC3CC3)c(=O)c3c2nc2cc(OC)ccn23)c1 | Dose-dependent effect | 0.38 | 2.24 | 4.7 ×10⁻⁵ /s | 4.8 ×10⁵ /M/s | – | 1.26
COc1ccn2c(c1)nc1c2c(=O)n(CC2CCC2)c(=O)n1Cc1ccccc1 | Dose-dependent effect | 2.7 | 1.48 | – | – | – | –
COc1ccc(Cn2c(=O)n(CC3CC3)c(=O)c3c2nc2cc(OC)ccn23)cc1 | Dose-dependent effect | 1.4 | 1.39 | 7.8 ×10⁻⁵ /s | 4.8 ×10⁵ /M/s | – | –
CCCn1c(=O)c2c(nc3cc(OC)ccn32)n(Cc2ccccc2)c1=O | Dose-dependent effect | 3.2 | 0.99 | 3.2 ×10⁻⁴ /s | 8.5 ×10⁵ /M/s | – | –
